Results reported in ChEMBL document CHEMBL3774339, “Exploring Selective Inhibition of the First Bromodomain of the Human Bromodomain and Extra-terminal Domain (BET) Proteins” (J Med Chem, 2016).
Each block holds one compound with its values, some of them ahead of it.

How the values were obtained:
[1] = target: Bromodomain-containing protein 3 (Homo sapiens, UniProt Q15059); experiment: Inhibition of human BRD3 bromodomain2 using H4KAc 5/8/12/16 peptide as substrate incubated overnight by HTRF assay
[2] = system: Jurkat; experiment: Downregulation of c-Myc in human Jurkat cells assessed as expression level at 10 uM after 24 hrs by Western blot analysis; type: functional
Summary of the method: (§1)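 Jurkat cells exposed to different compound concentrations in 0.5% DMSO for 24 h. c-Myc detected on blots loaded with 50 μg protein.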

[3] = species on record: Homo sapiens; experiment: Selectivity ratio of IC50 for GST-tagged human BRDT bromodomain1 to IC50 for GST-tagged human BRD4 bromodomain1
[4] = target: Bromodomain testis-specific protein (Homo sapiens, UniProt Q58F21); experiment: Inhibition of GST-tagged human BRDT bromodomain1 using H4KAc 5/8/12/16 peptide as substrate incubated overnight by HTRF assay
[5] = species on record: Homo sapiens; experiment: Selectivity ratio of IC50 for GST-tagged human BRD2 bromodomain1 to IC50 for GST-tagged human BRD4 bromodomain1
[6] = system: Jurkat; experiment: Antiproliferative activity against human Jurkat cells after 72 hrs by Cell Titer-Glo luminescence assay; type: functional, cell-based
Summary of the method: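 Jurkat cell viability read across a range of compound concentrations after 72 h incubation at 37 °C. EC50 taken from the dose–response.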

[7] = target: T1, ATPase family AAA domain-containing protein 2 (Homo sapiens, UniProt Q6PL18); experiment: Inhibition of GST-tagged human ATAD2 using H4KAc 5/8/12/16 peptide as substrate incubated overnight by HTRF assay
T1 sequence (Q6PL18 whole entry): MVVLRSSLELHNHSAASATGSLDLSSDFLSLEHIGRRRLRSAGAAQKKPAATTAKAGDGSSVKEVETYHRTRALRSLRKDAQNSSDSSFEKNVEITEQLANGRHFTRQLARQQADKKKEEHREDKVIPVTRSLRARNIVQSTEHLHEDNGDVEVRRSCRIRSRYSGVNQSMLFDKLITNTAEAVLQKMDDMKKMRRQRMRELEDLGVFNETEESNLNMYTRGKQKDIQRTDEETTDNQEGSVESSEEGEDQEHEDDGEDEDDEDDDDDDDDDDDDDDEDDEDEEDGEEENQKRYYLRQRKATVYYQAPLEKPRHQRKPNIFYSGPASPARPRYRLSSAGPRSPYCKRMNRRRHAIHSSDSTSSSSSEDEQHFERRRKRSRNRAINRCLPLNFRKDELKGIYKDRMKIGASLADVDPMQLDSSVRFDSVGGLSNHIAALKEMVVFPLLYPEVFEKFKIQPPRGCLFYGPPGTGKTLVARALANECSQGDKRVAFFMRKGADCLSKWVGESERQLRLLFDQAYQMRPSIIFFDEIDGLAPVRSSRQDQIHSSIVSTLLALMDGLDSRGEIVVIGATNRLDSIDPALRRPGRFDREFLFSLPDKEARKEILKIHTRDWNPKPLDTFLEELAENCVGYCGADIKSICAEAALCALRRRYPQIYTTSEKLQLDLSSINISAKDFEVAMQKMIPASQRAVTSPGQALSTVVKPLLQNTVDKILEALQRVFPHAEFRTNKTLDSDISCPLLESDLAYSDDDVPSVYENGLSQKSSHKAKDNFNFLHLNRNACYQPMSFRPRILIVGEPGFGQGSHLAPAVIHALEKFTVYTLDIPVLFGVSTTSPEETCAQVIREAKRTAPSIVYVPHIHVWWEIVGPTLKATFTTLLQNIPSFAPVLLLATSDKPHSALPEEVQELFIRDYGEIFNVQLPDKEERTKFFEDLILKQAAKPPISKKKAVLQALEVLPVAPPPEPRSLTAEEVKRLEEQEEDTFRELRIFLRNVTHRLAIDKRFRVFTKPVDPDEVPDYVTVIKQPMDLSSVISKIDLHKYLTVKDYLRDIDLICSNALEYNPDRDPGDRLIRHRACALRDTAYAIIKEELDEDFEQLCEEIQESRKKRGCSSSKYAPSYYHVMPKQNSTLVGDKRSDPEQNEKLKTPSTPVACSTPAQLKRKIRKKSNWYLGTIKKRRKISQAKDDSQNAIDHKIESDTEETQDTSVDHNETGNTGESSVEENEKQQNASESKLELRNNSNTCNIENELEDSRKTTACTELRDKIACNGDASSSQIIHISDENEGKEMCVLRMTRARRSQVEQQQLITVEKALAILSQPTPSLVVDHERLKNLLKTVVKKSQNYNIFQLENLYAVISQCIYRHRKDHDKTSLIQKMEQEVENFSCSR

[8] = system: Jurkat; experiment: Downregulation of c-Myc in human Jurkat cells assessed as expression level at 1 uM after 24 hrs by Western blot analysis; type: functional; summary of the method: as §1
[9] = system: Jurkat; experiment: Downregulation of c-Myc in human Jurkat cells assessed as expression level at 50 uM after 24 hrs by Western blot analysis; type: functional; summary of the method: as §1
[10] = system: Jurkat; experiment: Downregulation of c-Myc in human Jurkat cells assessed as expression level after 24 hrs by Western blot analysis; type: functional, cell-based; summary of the method: as §1
[11] = species on record: Homo sapiens; experiment: Selectivity ratio of IC50 for GST-tagged human BRD3 bromodomain1 to IC50 for GST-tagged human BRD4 bromodomain1
[12] = target: Bromodomain-containing protein 4 (Homo sapiens, UniProt O60885); experiment: Inhibition of GST-tagged human BRD4 bromodomain1 using H4KAc 5/8/12/16 peptide as substrate incubated overnight by HTRF assay

Chain of Bromodomain-containing protein 3 (Q15059 whole entry): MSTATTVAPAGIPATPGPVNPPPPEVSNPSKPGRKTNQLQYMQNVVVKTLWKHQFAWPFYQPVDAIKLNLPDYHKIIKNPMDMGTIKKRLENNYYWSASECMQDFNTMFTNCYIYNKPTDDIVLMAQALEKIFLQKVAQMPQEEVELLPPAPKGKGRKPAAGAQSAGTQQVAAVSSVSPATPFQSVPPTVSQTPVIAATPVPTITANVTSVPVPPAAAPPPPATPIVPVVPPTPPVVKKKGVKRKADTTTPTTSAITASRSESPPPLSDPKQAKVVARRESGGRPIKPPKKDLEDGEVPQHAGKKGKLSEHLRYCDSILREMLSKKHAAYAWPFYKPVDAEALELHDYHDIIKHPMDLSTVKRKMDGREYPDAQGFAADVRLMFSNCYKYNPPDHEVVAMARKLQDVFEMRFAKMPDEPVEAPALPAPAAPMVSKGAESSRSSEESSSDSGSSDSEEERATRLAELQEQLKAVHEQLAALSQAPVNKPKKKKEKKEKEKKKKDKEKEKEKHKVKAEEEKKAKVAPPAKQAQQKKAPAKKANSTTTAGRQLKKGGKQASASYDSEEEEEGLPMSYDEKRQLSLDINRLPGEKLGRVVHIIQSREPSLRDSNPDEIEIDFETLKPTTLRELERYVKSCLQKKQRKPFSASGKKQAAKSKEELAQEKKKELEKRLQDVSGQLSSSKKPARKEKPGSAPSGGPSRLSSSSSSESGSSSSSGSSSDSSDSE

- IC50 [1]: 1800 nM
Compound: CCn1cnc2c1c(=O)[nH]c(=O)n2Cc1ccc(Cl)cc1

- Ratio IC50 [3]: > 10
- IC50 [4]: > 100 µM
- Ratio IC50 [5]: > 10
- EC50 [6]: 27 µM
- IC50 [7]: > 100 µM
- Ratio IC50 [11]: > 10
Compound: CCCCc1c(C)nc2nc(SCc3nc4c(c(=O)[nH]c(=O)n4CCCC)n3CC)nn2c1C
- Activity [2]: 98%
- Activity [6]: Dose-dependent effect
- Activity [8]: 62%
- Activity [9]: 3%
- Activity [10]: Dose-dependent effect

- IC50 [4]: > 100 µM
Compound: CCn1c(CSc2n[nH]c(N)n2)nc2c1c(=O)[nH]c(=O)n2Cc1ccc(Cl)cc1

- IC50 [12]: > 50 µM
Compound: CCCCn1c(=O)[nH]c(=O)c2c1nc(CSc1n[nH]c(N)n1)n2CC
